# High-throughput results as filed in PubChem BioAssay.
# ANO1 block: blocks the mouse calcium-activated chloride channel TMEM16A. HEK293 TMEM16A/YFP iodide influx fluorescence, ionomycin. AID 588511. hit rate 1.2% among 310,000. normalized B-score (activity score, 25-100; higher = stronger inhibition) at 10 µM. Q8BHY3;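 active means ratio plate-corrected score three or more library SD toward inhibition, starting fluorescence score within five deviations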;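 further: score derived from kinetic fluorescence span divided by baseline fluorescence per well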
# Target sequence (Q8BHY3 whole entry, looked up): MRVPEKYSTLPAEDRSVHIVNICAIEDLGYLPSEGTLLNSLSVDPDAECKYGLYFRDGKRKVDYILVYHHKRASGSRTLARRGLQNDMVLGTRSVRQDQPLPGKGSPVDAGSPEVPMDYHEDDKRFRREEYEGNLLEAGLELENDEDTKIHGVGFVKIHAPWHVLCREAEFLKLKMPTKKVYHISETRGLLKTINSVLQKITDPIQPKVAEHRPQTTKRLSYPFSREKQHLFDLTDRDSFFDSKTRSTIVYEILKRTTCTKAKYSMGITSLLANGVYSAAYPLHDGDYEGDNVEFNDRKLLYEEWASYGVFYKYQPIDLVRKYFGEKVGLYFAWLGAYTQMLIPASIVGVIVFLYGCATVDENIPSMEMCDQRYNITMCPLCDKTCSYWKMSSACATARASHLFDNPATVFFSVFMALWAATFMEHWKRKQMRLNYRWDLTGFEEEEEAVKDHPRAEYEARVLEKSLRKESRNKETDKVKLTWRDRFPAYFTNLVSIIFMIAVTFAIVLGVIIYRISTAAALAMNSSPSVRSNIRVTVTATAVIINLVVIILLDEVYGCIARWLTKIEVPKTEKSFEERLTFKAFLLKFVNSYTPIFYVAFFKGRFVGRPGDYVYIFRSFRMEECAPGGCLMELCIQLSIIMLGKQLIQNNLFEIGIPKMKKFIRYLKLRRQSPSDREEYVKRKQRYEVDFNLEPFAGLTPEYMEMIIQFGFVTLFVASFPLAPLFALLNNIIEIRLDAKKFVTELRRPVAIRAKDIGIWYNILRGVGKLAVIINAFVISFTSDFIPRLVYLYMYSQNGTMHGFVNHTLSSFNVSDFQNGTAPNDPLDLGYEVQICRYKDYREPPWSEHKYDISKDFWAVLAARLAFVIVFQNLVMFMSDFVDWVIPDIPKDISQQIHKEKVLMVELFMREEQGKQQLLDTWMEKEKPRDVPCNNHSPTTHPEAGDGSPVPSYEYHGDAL
# Lipid droplet: modulators of hepatic lipid droplet formation; AML12 mouse hepatocytes, oleate lipid droplets, BODIPY imaging; inhibition, % at 6.5 µM; hit rate 0.4% among 240,000; AID 1656;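 active means lipid droplet intensity inhibited by at least 50%, with more than 500 cells counted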
#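 Assay system: AML12 mouse liver cells | Compound dosing: One dose, 6.5 µM compound | Read-out basis: Droplet intensity reduction, % inhibition | Measured by: Fluorescence imaging, 20x objective, two fields per well | Schedule: Overnight treatment with compound plus oleate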
# CHOP inh: blocks CHOP induction under ER stress. hit rate 3.8% among 220,000. CHO-K1 CHOP-promoter luciferase, tunicamycin-induced, 15-18 h. inhibition, % at 10 µM;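 active means compounds that reduced the stress-induced luciferase reporter signal by more than about 70% of percent inhibition, limit read from the data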;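 further: 0% = tunicamycin plus vehicle and 100% = wells without tunicamycin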
# CHOP UPR activ: apoptotic UPR (CHOP) activation; CHO-CHOP luciferase reporter, luminescence; percent of tunicamycin response over DMSO baseline; activation, % at 10 µM; hit rate 0.34% among 330,000;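 active means at 10 µM dose, activation of 40% or more, normalized to positive control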;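 further: 100% = tunicamycin at 10 µg/mL and 0% = DMSO alone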
#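 Test system: CHO-CHOP cells, stable luciferase reporter of PERK-eIF2a-CHOP signalling | Quantity: 500 CHO-CHOP cells per well | Buffer or medium: F12 plus 10% serum | Compound dosing: 10 µM single point, 0.5% DMSO | Schedule: 6 h compound treatment, 37 °C | Signal: Luciferase luminescence | Control set: Tunicamycin high control, DMSO low control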
# TMEM16A act: activators or potentiators of mouse TMEM16A chloride channel. B-score at 10 µM. AID 623877. HEK293 TMEM16A/YFP-H148Q/I152L, iodide quench fluorescence; hits give low values. hit rate 0.3% among 340,000;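 active means fluorescence-ratio B-score plate-corrected deviation score at least 3 library SD below zero, with starting fluorescence score within 5 deviations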;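 further: channel opened by trigger with iodide after compound preincubation; score built on the fluorescence ratio of max minus min over baseline; more negative score means more quench and so TMEM16A activation or potentiation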
# UPR XBP1 act: adaptive UPR (XBP1) activation. CHO-XBP1 luciferase reporter, IRE1-XBP1 UPR activation, luminescence; percent of tunicamycin response, DMSO as zero. activation, % at 20 µM. hit rate 0.33% among 330,000. AID 463104;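 active means versus positive control, 20 µM dose yields 30% or more activation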;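 further: 100% = tunicamycin at 10 µg/mL and 0% = DMSO only wells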
#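 incubation = overnight seeding at 37 °C, 6 h compound treatment at 37 °C | assay system = CHO-XBP1 cells stably carrying IRE1-XBP1-driven luciferase reporter | input = 1000 cells per well | detection = luciferase luminescence | dosing = single point, 20 µM final compound, 1% DMSO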
# The depositor's hits bear a star; i = inactive; . = not tested or not shown. Sampled rows, rich in hits. Any-hit rate of the full collection: about 4.2%.
SMILES,ANO1 block,Lipid droplet,CHOP inh,CHOP UPR activ,TMEM16A act,UPR XBP1 act
COc1cc(C(C)=O)ccc1OCC(=O)NCC(c1ccc(F)cc1)N1CCOCC1 (centres undefined),.,.,.,0.7,i,-4.2
Cc1ccc(Cn2ccc(NC(=O)CCSc3nc(-c4ccco4)cc(C(F)(F)F)n3)n2)cc1,i,-1.0,89.5*,0.3,i,1.9
COC(=O)[C@]1(Cc2ccccc2)N[C@H](c2ccc(-c3cc(C(C)=O)cs3)cc2)[C@@H]2C(=O)N(C)C(=O)[C@@H]21,i,.,.,1.2,i,0.5
O=Cc1ccc(OC(=O)Cc2ccc(F)cc2)cc1,i,-3.0,.,0.4,.,-1.6
COc1ccc(/C=N/NC(=O)c2ccncc2)cc1CSc1nc2ccccc2s1,i,-1.4,26.0,4.7,i,0.4
CCOC(=O)c1cc(-c2ccccc2)n(Cc2cc(CC)no2)n1,i,.,.,2.2,i,-0.6
CCOc1ccc(-c2cc(CCCC(=O)NCc3cccnc3)no2)cc1,i,3.9,79.7*,0.3,i,-0.8
CCC(=O)N1CCc2cc(S(=O)(=O)NC(C(=O)N3CCN(c4ccc(F)cc4)CC3)C(C)C)ccc21 (centres undefined),i,-2.6,.,2.0,i,-5.0
O=C(CNS(=O)(=O)c1ccc(Br)s1)NCCc1ccc(Cl)cc1,i,-20.3,.,-0.5,i,2.0
Cc1ccoc1C(=O)Nc1ccc(CC(=O)O)cc1,i,-1.1,73.3*,-5.8,i,-3.7
CCN(CC)CCCNC(=O)c1ccc(S(=O)(=O)Nc2ccc(C)c(C)c2)cc1,.,.,.,2.9,i,-0.2
Cc1cc(/C=C2\C(=N)N3C(SCc4ccccc4)=NSC3=NC2=O)c(C)n1Cc1ccccc1,i,-2.4,87.6*,1.0,i,-0.3
CCOC(=O)c1sc(NC(=O)CSc2nnnn2-c2ccc(C)c(C)c2)nc1C,i,.,93.2*,-0.6,i,0.1
Cc1cc(C)cc(Oc2ccccc2/C=N\O)c1,i,-0.9,72.7*,-0.5,i,-0.1
CCn1ccnc1CN(C)Cc1cn(-c2ccc(C)cc2)nc1-c1ccc(F)cc1,i,-2.6,75.3*,1.8,i,-0.2
O=C(NCc1ccco1)c1ccc(Cn2c(=O)c3ccccc3n(Cc3cccc(F)c3)c2=O)cc1,i,10.6,13.7,-0.7,i,-3.0
Cc1ccc2nc(SCC(=O)c3ccc(Cl)s3)[nH]c2c1,i,0.4,70.7*,1.5,i,1.7
O=[N+]([O-])c1nn(-c2ccc3c(c2)OCCO3)n(O)c1=Nc1ccccc1,i,15.3,87.6*,-6.7,i,-3.0
COc1cccc(-c2nc3c(c(=O)[nH]c(=O)n3Cc3ccccc3)n2CCO)c1OC(F)F,i,-2.7,.,1.7,i,-0.5
O=C(CNC(=O)c1ccccc1)Oc1cccc(Cl)c1,i,.,.,-1.6,i,-1.8
O=C(Nc1nnc(Cc2ccc([N+](=O)[O-])cc2)s1)Nc1ccccc1F,i,1.2,74.5*,-1.1,i,2.5
CC(C)Oc1ccc(/C=N/NC(=O)C(CSCc2ccccc2)NC(=O)c2ccc([N+](=O)[O-])cc2)cc1 (centres undefined),i,-10.0,75.6*,3.1,i,-0.1
O=C(Nc1cc(C(F)(F)F)ccc1N1CCOCC1)c1ccc(F)cc1,i,5.9,25.6,-2.9,i,-4.7
O=C(Nc1nnc(S(=O)(=O)N2CCN(c3ccc(F)cc3)CC2)s1)c1ccco1,i,-2.5,.,2.3,i,2.0
OC[C@H]1O[C@@H](n2cnc3c(Nc4ccccc4)ncnc32)C(O)[C@H]1O (some centres undefined),.,.,3.2,.,.,.
SMILES,ANO1 block,Lipid droplet,CHOP inh,CHOP UPR activ,TMEM16A act,UPR XBP1 act
COc1cc(C(=O)NCC2CCCCC2)ccc1OCc1c(C)noc1C,.,.,.,-0.2,i,-2.0
Cc1ccc(S(=O)(=O)NCCCNS(=O)(=O)c2ccccc2Br)cc1,.,.,.,0.5,.,1.2
CCOc1ccc(NS(=O)(=O)c2ccc(C(=O)N3CCCC(C)C3)cc2)cc1 (centres undefined),100*,.,.,0.9,i,0.1
COc1ccc(Nc2nc(S(=O)(=O)c3ccc(C)cc3)c(Cl)s2)cc1,i,-37.8,69.8,-2.3,i,-3.4
Clc1ccc(CSc2cc3c(nn2)-c2ccccc2CC3)cc1,i,.,76.5*,4.5,i,5.0
CC(=O)c1cc(-c2ccccc2)n(CC(=O)NC2CCCC2)c1C,i,.,10.5,-1.2,i,-0.3
CN1/C(=C\C(=O)C(F)F)C(C)(C)c2ccccc21,i,3.6,41.3,-0.4,i,0.2
O=S(=O)(NCC1CCCN(Cc2ccccc2O)C1)c1cccc2cccnc12 (centres undefined),i,-20.4,.,2.6,i,-0.2
COc1ccc(-c2csc(NC(=O)CSc3nc(C)cs3)n2)cc1,i,.,17.2,-0.3,i,3.9
CC(C)c1nc(N2CCOCC2)c(C#N)c2c1CCC2,i,.,72.4*,-0.4,i,-2.1
C=CCN=C(NC#N)SCC(=O)c1cccc(OC)c1,25*,.,5.5,0.9,i,-0.9
CCn1cc(C(=O)O)c(=O)c2cc(F)c(N3CCN(C(=S)Nc4ccccc4OC)CC3)cc21,i,17.8,-15.4,1.7,i,-0.6
Cc1cccc(N2C(=O)c3cccc(Oc4ccc(Cl)cc4)c3C2=O)c1,i,3.4,13.2,-1.8,-7.26*,1.2
Cc1ccc(S(=O)(=O)N/N=C2/CC(c3ccccc3)Oc3ccccc32)cc1[N+](=O)[O-] (centres undefined),100*,.,-14.6,2.2,i,-0.4
Cc1ccc2[nH]c(=O)c(C(c3nnnn3Cc3ccccc3)N3CCc4ccccc43)cc2c1 (centres undefined),i,.,70.4*,0.6,i,-3.2
O=C(NNC(=S)Nc1cccc2ccccc12)c1cccc(Br)c1,25*,4.9,17.4,-2.6,i,-1.0
Cc1nn(-c2ccccc2)c2sc(C(=O)NC3CCCCC3)cc12,i,4.0,42.8,-0.7,i,5.9
CC(C)n1c2ccccc2c2nc3ccccc3nc21,i,0.4,72.3*,-3.5,.,3.0
COc1ccc(-c2[nH]c(-c3ccc4c(c3)OCO4)nc2-c2ccccc2)cc1,i,.,58.4,4.3,i,8.0
CC(C)(C)c1cc(C(F)(F)F)nc(SCCCNC(=O)c2ccco2)n1,i,-22.9,86.3*,-1.1,i,-2.6
CC(=O)NCCN1C(=O)S/C(=C\c2cccs2)C1=O,i,16.0,6.8,1.7,i,0.2
